Among the data in ChEMBL document CHEMBL1149846, “The role of lipophilicity in determining binding affinity and functional activity for 5-HT2A receptor ligands” (Bioorg Med Chem, 2008) are Efficacy and Ki values, retold here.

Assay [1] has as its target 5-hydroxytryptamine receptor 2A (Rattus norvegicus) (UniProt P14842). The assay is described as follows: Agonist activity at Sprague-Dawley rat 5HT2A receptor by drug discrimination assay. The note with it: filed as agonist. Type of assay: functional.
In assay [2] the target is T1, 5-hydroxytryptamine receptor 2A (Rattus norvegicus, UniProt P14842). The assay is described as follows: Displacement of [3H]MDL100907 from 5HT2A receptor in Sprague-Dawley rat brain by liquid scintillation spectroscopy. A digest of the protocol: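 Frontal cortex from male Sprague-Dawley rat brains, washed in 50 mM Tris-HCl pH 7.4 and resuspended in buffer with 0.5 mM Na2EDTA, 10.0 μM pargyline, 5.7 mM CaCl2 and 0.1% ascorbate. Cinanserin (10 μM) defined nonspecific binding. Bound label was collected by GF/C filtration and counted. Values from ≥3 experiments, each in triplicate.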
Background: In a radioligand displacement assay an active substance lowers the binding of a labelled ligand.

The target of assay [3] is 5-hydroxytryptamine receptor 2A (Rattus norvegicus) (UniProt P14842). Briefly: Antagonist activity at Sprague-Dawley rat 5HT2A receptor by drug discrimination assay. The assay is classed as functional. The note with it: filed as antagonist.
Assay [4] has as its target T1, 5-hydroxytryptamine receptor 2A. Briefly: Displacement of [3H]ketanserin from 5HT2A receptor in Sprague-Dawley rat brain by liquid scintillation spectroscopy.

5-hydroxytryptamine receptor 2A (Rattus norvegicus), sequence (P14842 whole entry): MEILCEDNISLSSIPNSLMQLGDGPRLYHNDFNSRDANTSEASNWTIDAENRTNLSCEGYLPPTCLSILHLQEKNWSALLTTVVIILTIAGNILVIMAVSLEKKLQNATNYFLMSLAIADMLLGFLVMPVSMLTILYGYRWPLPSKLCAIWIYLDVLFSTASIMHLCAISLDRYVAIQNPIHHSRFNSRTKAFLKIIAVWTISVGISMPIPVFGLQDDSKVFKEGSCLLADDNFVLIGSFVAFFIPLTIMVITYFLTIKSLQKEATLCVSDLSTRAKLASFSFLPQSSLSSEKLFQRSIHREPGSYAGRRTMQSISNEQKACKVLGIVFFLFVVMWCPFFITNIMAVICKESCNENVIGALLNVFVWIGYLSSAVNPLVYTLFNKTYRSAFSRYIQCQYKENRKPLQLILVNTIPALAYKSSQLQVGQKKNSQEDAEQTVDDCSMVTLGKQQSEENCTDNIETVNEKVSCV
T1 sequence (P14842 whole entry): as above

As to `CN(C)CCc1c[nH]c2ccccc12`, the Efficacy entry in assay [1] was “Agonist”. Moreover, the inhibition constant Ki (as a rule, a dissociation constant, usually derived from enzyme kinetics or from competition with a known ligand) in assay [2] was 1640 nM.
For the compound `CN(C)CCc1c[nH]c2sccc12`, in assay [3], the Efficacy result was “Antagonist”. In assay [2], this compound registered a Ki of 3680 nM.
For `CN(C)CCc1c[nH]c2ccsc12`, in assay [3], the Efficacy result was “Antagonist”. The affinity in assay [2], expressed as Ki, was 4610 nM.
Take `COc1cc(CCN)cc(OC)c1OCCc1ccccc1`: the Efficacy entry in assay [3] is “Antagonist”. The compound further yielded a Ki in assay [4] of 59 nM.
For `COc1cc(CCN)cc(OC)c1OC`, the Efficacy result in assay [1] is “Agonist”.
Turning to `Cc1nc2sccn2c(=O)c1CCN1CCC(=C(c2ccc(F)cc2)c2ccc(F)cc2)CC1`, in assay [3], the Efficacy entry was “Antagonist”.
Take `NCCc1c2c(c(Br)c3c1OCC3)OCC2`: in assay [1], the Efficacy result was “Agonist”.
`NCCc1c2c(cc3c1OCC3)OCC2`: the Efficacy entry in assay [1] was “Agonist”.
As to `COc1cc(C)cc(OC)c1CC(C)N` (racemic), the Efficacy entry in assay [1] is “Agonist”. The same compound returned a Ki in assay [4] of 351 nM.
Regarding `CSc1c2c(c(CC(C)N)c3c1OCC3)CCO2` (racemic), the inhibition constant (Ki) in assay [2] stood at 476 nM.
Compound `COc1cc2c(cc1Br)OCCC(N)C2` (racemic) had a Ki in assay [4] of 422 nM.
With `CSc1cc(CC(C)N)c(SC)cc1C` (racemic), in assay [3], the Efficacy entry is “Antagonist”. The compound further gave an inhibition constant Ki in assay [4] of 177 nM.
In the case of `CC(N)Cc1c2ccccc2c(Br)c2ccccc12` (racemic), the Efficacy entry in assay [3] was “Antagonist”. The affinity in assay [2] corresponds to a Ki of 313 nM.
With `CC(N)Cc1cc(F)c(Br)cc1F` (racemic), in assay [3], the Efficacy result was “Antagonist”. Also, in assay [2], the affinity corresponds to a Ki of 2510 nM.
Turning to `COc1cc(CC(C)N)c(OC)cc1I` (racemic), the Efficacy result in assay [1] was “Agonist”. Further, the Ki in assay [4] came to 19 nM.
Taken in the same sequence, the figures for `COc1cc(C(F)(F)F)c(OC)cc1CC(C)N` (racemic) were “Agonist” and 33 nM.
Turning to `CC(N)Cc1c2c(c(Br)c3c1OCC3)OCC2` (racemic), in assay [1], the Efficacy entry was “Agonist”.
On to `CC(N)Cc1c2ccoc2c(Br)c2ccoc12` (racemic), for which the Efficacy result in assay [1] is “Agonist”.
Turning to `CCc1cc(OC)c(CC(C)N)cc1OC` (racemic), the Efficacy result in assay [1] is “Agonist”.
As for `COc1cc(CC(C)N)c(OC)cc1Br` (racemic), in assay [1], the Efficacy result was “Agonist”.
`COc1cc(CC(C)N)c(OC)cc1C` (racemic) [DOM]: the Ki in assay [4] stood at 100 nM.
Consider `CN(C)CCc1c[nH]c2cccc(O)c12` [PSILOCIN], for which the Efficacy result in assay [1] is “Agonist”. For the same compound, the affinity in assay [2] corresponds to a Ki of 323 nM.
